The values that follow come from publication PMC9868104 (Cell chemical biology, 2022).

One may read the IC50 as the concentration that gives 50% inhibition.

Series [1] has as its system STING signaling (STING, pTBK1, pIRF3). The experiment in a line: STING, pTBK1 and pIRF3 western blot in CT-26 cells. Type of series: cell-based, mouse. The essentials:
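Lysates were made in HEPES/Triton buffer with TCEP, protease and phosphatase inhibitors and 30 μM pan-PARP inhibitor, normalized by Bradford, and run on SDS-PAGE and nitrocellulose. Blots were probed overnight at 4°C for STING, phospho-TBK1 Ser172 and phospho-IRF3 Ser396 (1:1000 for both phospho antibodies), with tubulin as loading control, and read by HRP chemiluminescence.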
Background: A western blot detects proteins with antibodies after separation by electrophoresis.

For series [2], the target named is T1, PARP12 (Homo sapiens, UniProt Q9H0J9).
T1 sequence (Q9H0J9 484-698 limits assumed): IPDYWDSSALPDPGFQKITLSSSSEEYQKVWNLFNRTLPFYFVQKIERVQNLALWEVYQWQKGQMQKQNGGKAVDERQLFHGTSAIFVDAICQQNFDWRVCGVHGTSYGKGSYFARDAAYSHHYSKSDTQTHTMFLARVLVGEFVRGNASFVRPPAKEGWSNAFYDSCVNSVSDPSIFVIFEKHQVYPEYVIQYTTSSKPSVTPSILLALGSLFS
Particulars: in words; cited from earlier work.

Series [3] concerns ISRE luciferase reporter (type I interferon). The experiment in a line: ISRE luciferase assay in ISRE-Luc CT-26 cells. Type of series: cell-based, mouse. The note with it: 18 h, saturating doses. Put shortly:
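ISRE-Luc CT-26 cells were made by lentiviral ISRE-luciferase transduction with 8 μg/mL polybrene and kept under 20 μg/mL puromycin. 1.0 × 10^4 ISRE-Luc or WT CT-26 cells were grown overnight. Test compound was serially diluted in DMSO, then in medium, and added for 18 h. Lysates were read by ONE-Glo luminescence (2 s integration), with the WT CT-26 signal subtracted as background. Curves were four-parameter fits.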

Series [4] has as its system PARP7 protein levels. The experiment in a line: Endogenous PARP7 protein levels in CT-26 cells. Type of series: cell-based, mouse.
In series [5] the test system is other PARP family members. The experiment in a line: PASTA family-wide PARP inhibitor screening, other PARP family members. Type of series: biochemical.
In series [6] the target is T2, PARP1 (Homo sapiens, UniProt P09874). Particulars: in words; cited from earlier work.
T2 sequence (P09874 whole entry): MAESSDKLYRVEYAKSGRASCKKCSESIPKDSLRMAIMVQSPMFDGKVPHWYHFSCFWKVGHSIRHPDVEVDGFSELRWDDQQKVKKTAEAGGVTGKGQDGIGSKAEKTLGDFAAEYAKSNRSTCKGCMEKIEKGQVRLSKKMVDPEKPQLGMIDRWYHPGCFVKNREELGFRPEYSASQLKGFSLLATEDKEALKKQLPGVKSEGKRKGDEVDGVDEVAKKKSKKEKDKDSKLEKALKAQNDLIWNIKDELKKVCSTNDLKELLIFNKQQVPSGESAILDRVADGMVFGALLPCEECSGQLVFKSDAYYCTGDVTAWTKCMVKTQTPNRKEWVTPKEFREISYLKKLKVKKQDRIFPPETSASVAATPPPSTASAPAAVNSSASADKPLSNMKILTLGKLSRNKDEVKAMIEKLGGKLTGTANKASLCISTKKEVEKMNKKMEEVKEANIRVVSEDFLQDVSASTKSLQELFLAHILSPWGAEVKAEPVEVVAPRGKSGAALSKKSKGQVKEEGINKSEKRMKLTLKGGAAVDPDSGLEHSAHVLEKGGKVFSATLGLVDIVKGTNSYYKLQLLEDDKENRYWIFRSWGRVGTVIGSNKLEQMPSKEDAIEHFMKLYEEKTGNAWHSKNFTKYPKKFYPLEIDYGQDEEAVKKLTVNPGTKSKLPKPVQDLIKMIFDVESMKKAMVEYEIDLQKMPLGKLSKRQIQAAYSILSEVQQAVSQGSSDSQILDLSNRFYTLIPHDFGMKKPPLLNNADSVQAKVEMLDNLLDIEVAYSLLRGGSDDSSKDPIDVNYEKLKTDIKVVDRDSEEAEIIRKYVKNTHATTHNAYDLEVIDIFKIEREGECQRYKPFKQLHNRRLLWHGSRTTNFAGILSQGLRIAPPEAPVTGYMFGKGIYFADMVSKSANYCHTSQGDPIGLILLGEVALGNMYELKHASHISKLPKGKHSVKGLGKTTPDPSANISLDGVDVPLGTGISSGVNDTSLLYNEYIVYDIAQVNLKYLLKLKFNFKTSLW
Series [7] concerns STAT1 and pSTAT1. The experiment in a line: STAT1 and pSTAT1. Format: cell-based, mouse. Particulars: CT-26 cells. The essentials:
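CT-26 cells at 75% confluency were treated with test compound at 0.01–1 μM for 16 h (dose-response) or at 0.3 μM over 0–24 h (time course); DMXAA (10 μg/ml, 1 h) served as positive control. Lysis buffer contained protease and phosphatase inhibitors plus 30 μM pan-PARP inhibitor. Bradford-normalized lysates were run on SDS-PAGE and nitrocellulose, probed for STAT1 and phospho-STAT1 Tyr701, detected by HRP chemiluminescence, and bands quantified densitometrically.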

Series [8] has as its system secreted IFN-β. The experiment in a line: Interferon-β ELISA, CT-26 cells. The note with it: 300 nM, 16 h. Type of series: cell-based, mouse. Put shortly: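 CT-26 cells were grown in RPMI-1640 + 10% FBS in 6-well plates. After 24 h, medium was replaced and cells were treated for 16 h with 300 nM test compound, with or without the covalent STING inhibitor H-151 (500 nM). Harvested medium was assayed for IFN-β with a mouse IFN-β ELISA kit. Statistics: one-way ANOVA.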
(ELISA stands for enzyme-linked immunosorbent assay.)

Series [9] has as its system CYP1A1 mRNA (AHR target gene). The experiment in a line: CYP1A1 mRNA levels in MEFs. Format: cell-based, mouse. Particulars: PARP7−/− MEFs, 1 nM TCDD.
For series [10], the target named is T2, PARP1. The experiment in a line: PASTA biochemical PARP screening assay, PARP1. The note with it: in words.
The target of series [11] is PARP2 (Homo sapiens, UniProt Q9UGN5). The experiment in a line: PASTA biochemical PARP screening assay, PARP2. Particulars: in words.
Sequence of PARP2 (Q9UGN5 whole entry): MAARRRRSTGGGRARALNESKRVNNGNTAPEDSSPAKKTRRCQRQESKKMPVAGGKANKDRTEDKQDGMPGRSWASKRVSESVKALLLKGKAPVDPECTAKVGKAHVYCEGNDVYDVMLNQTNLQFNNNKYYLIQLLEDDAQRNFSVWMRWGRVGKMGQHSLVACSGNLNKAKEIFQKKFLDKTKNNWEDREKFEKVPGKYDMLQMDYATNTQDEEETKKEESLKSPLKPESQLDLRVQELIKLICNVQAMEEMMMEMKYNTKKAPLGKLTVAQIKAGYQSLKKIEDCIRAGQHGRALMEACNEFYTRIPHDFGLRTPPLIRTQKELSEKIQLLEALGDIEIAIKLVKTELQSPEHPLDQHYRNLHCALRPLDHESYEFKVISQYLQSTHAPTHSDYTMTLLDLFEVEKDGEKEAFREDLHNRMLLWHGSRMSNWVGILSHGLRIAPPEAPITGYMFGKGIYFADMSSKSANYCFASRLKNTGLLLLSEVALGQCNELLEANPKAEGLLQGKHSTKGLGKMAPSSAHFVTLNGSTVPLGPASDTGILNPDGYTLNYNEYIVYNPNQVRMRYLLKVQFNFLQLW
The target in series [12] is T3, PARP7 (Homo sapiens, UniProt Q7Z3E1).
T3 sequence (Q7Z3E1 1-657): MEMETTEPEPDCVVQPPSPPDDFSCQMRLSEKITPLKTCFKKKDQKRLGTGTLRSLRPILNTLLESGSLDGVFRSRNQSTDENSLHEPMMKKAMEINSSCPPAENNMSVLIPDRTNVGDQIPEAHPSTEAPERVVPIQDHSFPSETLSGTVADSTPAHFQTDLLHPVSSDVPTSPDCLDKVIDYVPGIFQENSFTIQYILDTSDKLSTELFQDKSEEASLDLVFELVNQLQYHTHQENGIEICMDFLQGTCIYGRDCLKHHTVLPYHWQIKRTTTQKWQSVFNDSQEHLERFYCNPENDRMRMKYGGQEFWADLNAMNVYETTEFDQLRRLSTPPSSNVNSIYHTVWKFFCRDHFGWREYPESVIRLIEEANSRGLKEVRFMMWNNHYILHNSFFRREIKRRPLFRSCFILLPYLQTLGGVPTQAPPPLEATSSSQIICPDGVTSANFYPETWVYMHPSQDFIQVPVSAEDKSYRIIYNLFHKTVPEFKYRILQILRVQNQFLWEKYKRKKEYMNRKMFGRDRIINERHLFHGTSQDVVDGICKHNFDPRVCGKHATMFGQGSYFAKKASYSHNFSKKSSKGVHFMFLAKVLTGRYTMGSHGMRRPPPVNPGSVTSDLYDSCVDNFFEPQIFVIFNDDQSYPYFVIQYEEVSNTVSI
The experiment in a line: PASTA biochemical PARP screening assay, PARP7. Particulars: in words.

The mark [13] stands for this setting: increasing concentrations, 16 h.

Regarding `Cc1ccc2c(=O)c3cccc(CC(=O)O)c3oc2c1C` [DMXAA, 5,6-Dimethylxanthenone-4-acetic Acid], in [1], the STING levels entry is recorded as “substantially decreased”, the pIRF3 result is on record as “robustly induced” and the pTBK1 entry is “robustly induced”.

In the case of `C[C@@H](COCCC(=O)N1CCN(c2ncc(C(F)(F)F)cn2)CC1)Nc1cn[nH]c(=O)c1C(F)(F)F` [RBN-2397], the “inhibition of PARP12, previous study” value in series [2] is “double digit nanomolar inhibition”. Further, the “magnitude of ISRE luciferase response compared to KMR-206” value in [3] is given as ~ 2 fold. Moreover, the “time of maximal PARP7 protein levels after addition” value in series [4] (0.3 μM time-course) was ~ 16 h. For the same molecule, the “endogenous PARP7 levels” value in series [4] (setting [13]) was “dramatically increased”. Besides, the “increase in PARP7 protein abundance compared to KMR-206” value in [4] (saturating doses) stood at 2 fold. The IC50 in series [5] (read-out: IC50 most other PARP family members (does not inhibit up to)) is more than 3000 nM. The “inhibition of PARP1, previous study” value in series [6] is reported as “double digit nanomolar inhibition”. For the same molecule, in series [7] (300 nM), the “time of noticeable increase in STAT1” value was 16 h and the “time of noticeable increase in pSTAT1” value stood at 4 h. Further, in series [7] (setting [13]), the “STAT1 and pSTAT1 levels” value was “dose-dependently increased”. The “levels of secreted IFN-β” value in [8] is on record as “to a greater extent than KMR-206”.

Consider `Clc1cc2c(cc1Cl)Oc1cc(Cl)c(Cl)cc1O2` [TCDD, 2,3,7,8-tetrachlorodibenzo-p-dioxin], for which the “CYP1A1 mRNA levels, TCDD alone” value in series [9] is listed as “robust induction of CYP1A1”.

As to `N#Cc1ccc(N2CCN(C(=O)c3cc(Cc4n[nH]c(=O)c5ccccc45)ccc3F)CC2)nc1` [Phthal01], the “fold more potent against PARP7 compared to all other PARP family members” value in series [5] (other than PARP1 and PARP2) is given as “at least 12 fold”. The “potency against PARP1” value in series [10] was “double-digit nanomolar”. In addition, the “potency against PARP2” value in series [11] was “double-digit nanomolar”. For the same molecule, the “potency against PARP7” value in series [12] was “double-digit nanomolar”.
